Published values collected from several papers.
Compare with care: the assays were run in different laboratories.
Target: Serine/threonine-protein kinase SIK3 (SIK3, Homo sapiens, UniProt Q9Y2K2)

| Compound | assay | setting | endpoint | value |
| --- | --- | --- | --- | --- |
| COc1cc(Nc2cnc(C#N)c(O[C@H](C)CN(C)C)n2)ncc1-c1cnn(C)c1 | enzyme activity, inhibitor, radiometric | 1 µM | remaining activity | 89% |
| O=C(Nc1cnn(-c2csc(C(=O)NC3COC3)c2)c1)Nc1c(F)cccc1Cl | enzyme activity, inhibitor | 5 µM | remaining activity | 94.5% |
| CC(C)(C)c1nc(-c2cccc(NS(=O)(=O)c3c(F)cccc3F)c2F)c(-c2ccnc(N)n2)s1 | enzyme activity, inhibitor, radiometric | 1 µM | remaining activity | 60% |
| CN(C(=O)c1ccccc1)c1cc(N(C)c2ccc3c(c2)CCc2ccc(C(=O)NCCN4CCOCC4)cc2C3=O)ccc1F | cell-free assay, competition with immobilised ligand | 1 µM | remaining binding | 74% |
| Cc1ccc(C(=O)Nc2ccc(CN3CCN(C)CC3)c(C(F)(F)F)c2)cc1C#Cc1cnc2cccnn12 | enzyme activity, inhibitor | 23.5 nM | remaining activity | 87% |
| Nc1ncnc2occ(-c3ccc(NC(=O)Nc4cc(C(F)(F)F)ccc4F)cc3)c12 | cell-free assay, inhibitor | 20 µM | remaining signal | 76% |
| Cc1sc(C(=O)NC2COC2)cc1-n1cc(NC(=O)Nc2c(F)cccc2Cl)cn1 | enzyme activity, inhibitor | 10 µM | remaining activity | 86.9% |
| FC(F)(F)Oc1cccc(-c2cnc3ccc(-c4ccncc4)nn23)c1 | enzyme activity, inhibitor, radiometric | 5 µM | activity vs control | 102% |
| CC(C)(C)c1nc2c(s1)c1nc(N)ncc1c1ccc(NS(=O)(=O)c3c(F)cccc3F)c(F)c12 | enzyme activity, inhibitor, radiometric | 1 µM | remaining activity | 98% |
| COc1cc(Cl)c(C(=O)N[C@@H](CN[C@H]2CC[C@@H](N)CC2)Cc2ccc(C#N)cc2)cc1-c1ccc(CN[C@H](C)c2ccc(C)cc2)o1 | enzyme activity, inhibitor | 1 µM | remaining activity | 102% |
| COc1cc(/C=C/C(=O)CC(=O)/C=C/c2ccc(O)c(OC)c2)ccc1O | enzyme activity, inhibitor | 1 µM | activity vs control | 91% |
| O=S(=O)(NC1CCC(c2cc(F)ccc2F)(S(=O)(=O)c2ccc(Cl)cc2)CC1)C(F)(F)F (stereo not drawn) | cell-free assay, competition with immobilised ligand | 1 µM | remaining binding | 100% |
